# How the values were obtained:
# Talaromyces funiculosus [1] = experiment: Antifungal activity against Penicillium funiculosum ATCC 36839 after 72 hrs by serial dilution method; type: functional; settings: ATCC 36839, 72 h
# In short: (§1)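 Fungi were kept on malt agar at 4 °C and sub-cultured monthly. Spores were washed off the agar with sterile 0.85% saline containing 0.1% Tween 80 (v/v). Modified microdilution in 96-well plates. MIC is the lowest concentration with no visible growth under the binocular microscope. Inoculum checked on malt agar for contamination and validity.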
# Micrococcus flavus [2] = experiment: Antibacterial activity against Micrococcus flavus ATCC 10240 after 72 hrs by serial sub-cultivation method; type: functional; settings: ATCC 10240, 72 h
# In short: (§2)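 MBC was found by serial sub-cultivation of 2 µl from the MIC wells into plates holding 100 µl broth per well, then incubation for 72 h. MBC is the lowest concentration with no visible growth, i.e. 99.5% killing of the original inoculum. Bacterial inoculum was 1.0 × 10^4 cfu per well in LB broth. Duplicate, repeated three times.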
# Trichoderma viride [3] = experiment: Antifungal activity against Trichoderma viride IAM 5061 after 72 hrs by serial dilution method; type: functional; settings: IAM 5061, 72 h; in short: as §1
# Trichoderma viride [4] = experiment: Antifungal activity against Trichoderma viride IAM 5061 after 72 hrs by serial sub-cultivation method; type: functional; settings: IAM 5061, 72 h
# In short: (§3)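 MFC was found by serial sub-cultivation of 2 µl into plates holding 100 µl broth per well, then incubation 72 h at 28 °C. MFC is the lowest concentration with no visible growth, taken as 99.5% killing of the original inoculum. Spore inocula came from malt agar cultures washed with 0.85% saline and 0.1% Tween 80.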
# Staphylococcus aureus [5] = experiment: Antibacterial activity against Staphylococcus aureus ATCC 6538 after 72 hrs by serial sub-cultivation method; type: functional; settings: ATCC 6538, 72 h; in short: as §2
# Penicillium ochrochloron [6] = experiment: Antifungal activity against Penicillium ochrochloron ATCC 9112 after 72 hrs by serial dilution method; type: functional; settings: ATCC 9112, 72 h; in short: as §1
# Bacillus cereus [7] = experiment: Antibacterial activity against Bacillus cereus clinical isolate after 72 hrs by serial sub-cultivation method; type: functional; in short: as §2
# Salmonella typhimurium [8] = experiment: Antibacterial activity against Salmonella Typhimurium ATCC 13311 after 72 hrs by serial sub-cultivation method; type: functional, Salmonella enterica subsp. enterica serovar Typhimurium; settings: Salmonella enterica, ATCC 13311, 72 h; in short: as §2
# Aspergillus niger [9] = experiment: Antifungal activity against Aspergillus niger ATCC 6275 after 72 hrs by serial dilution method; type: functional; settings: ATCC 6275, 72 h; in short: as §1
# Aspergillus fumigatus [10] = experiment: Antifungal activity against Aspergillus fumigatus plant isolate after 72 hrs by serial dilution method
# Fulvia fulva [11] = experiment: Antifungal activity against Fulvia fulva TK 5318 after 72 hrs by serial dilution method; type: functional; settings: TK 5318, 72 h; in short: as §1
# Aspergillus niger [12] = experiment: Antifungal activity against Aspergillus niger ATCC 6275 after 72 hrs by serial sub-cultivation method; type: functional; settings: ATCC 6275, 72 h; in short: as §3
# Escherichia coli [13] = experiment: Antibacterial activity against Escherichia coli ATCC 35210 after 72 hrs by serial sub-cultivation method; type: functional; settings: ATCC 35210, 72 h; in short: as §2
# Talaromyces funiculosus [14] = experiment: Antifungal activity against Penicillium funiculosum ATCC 36839 after 72 hrs by serial sub-cultivation method; type: functional; settings: ATCC 36839, 72 h; in short: as §3
# Aspergillus flavus [15] = experiment: Antifungal activity against Aspergillus flavus ATCC 9643 after 72 hrs by serial sub-cultivation method; type: functional; settings: ATCC 9643, 72 h; in short: as §3
# Aspergillus fumigatus [16] = experiment: Antifungal activity against Aspergillus fumigatus plant isolate after 72 hrs by serial sub-cultivation method
# Aspergillus flavus [17] = experiment: Antifungal activity against Aspergillus flavus ATCC 9643 after 72 hrs by serial dilution method; type: functional; settings: ATCC 9643, 72 h; in short: as §1
# Proteus mirabilis [18] = experiment: Antibacterial activity against Proteus mirabilis after 72 hrs by serial sub-cultivation method; type: functional; in short: as §2
# Bacillus cereus [19] = experiment: Antibacterial activity against Bacillus cereus clinical isolate after 24 hrs; type: functional
# In short: (§4)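 Broth microdilution MIC in 96-well plates. Compounds in LB broth with bacterial inoculum of 1.0 × 10^4 cfu per well, from suspensions adjusted with sterile saline to 1.0 × 10⁵ CFU/ml. Incubated 24 h at […] as printed. MIC taken as the lowest concentration with no visible growth under the binocular microscope. OD at 655 nm also read against blank. Streptomycin and ampicillin as positive controls. Duplicate, repeated three times.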
# Pseudomonas aeruginosa [20] = experiment: Antibacterial activity against Pseudomonas aeruginosa ATCC 27853 after 72 hrs by serial sub-cultivation method; type: functional; settings: ATCC 27853, 72 h; in short: as §2
# Escherichia coli [21] = experiment: Antibacterial activity against Escherichia coli ATCC 35210 after 24 hrs; type: functional; settings: ATCC 35210, 24 h; in short: as §4
# Aspergillus versicolor [22] = experiment: Antifungal activity against Aspergillus versicolor ATCC 11730 after 72 hrs by serial dilution method; type: functional; settings: ATCC 11730, 72 h; in short: as §1
# Micrococcus flavus [23] = experiment: Antibacterial activity against Micrococcus flavus ATCC 10240 after 24 hrs; type: functional; settings: ATCC 10240, 24 h; in short: as §4
# Penicillium ochrochloron [24] = experiment: Antifungal activity against Penicillium ochrochloron ATCC 9112 after 72 hrs by serial sub-cultivation method; type: functional; settings: ATCC 9112, 72 h; in short: as §3
# Staphylococcus aureus [25] = experiment: Antibacterial activity against Staphylococcus aureus ATCC 6538 after 24 hrs; type: functional; settings: ATCC 6538, 24 h; in short: as §4
# Pseudomonas aeruginosa [26] = experiment: Antibacterial activity against Pseudomonas aeruginosa ATCC 27853 after 24 hrs; type: functional; settings: ATCC 27853, 24 h; in short: as §4
# Proteus mirabilis [27] = experiment: Antibacterial activity against Proteus mirabilis after 24 hrs; type: functional; in short: as §4
# Aspergillus versicolor [28] = experiment: Antifungal activity against Aspergillus versicolor ATCC 11730 after 72 hrs by serial sub-cultivation method; type: functional; settings: ATCC 11730, 72 h; in short: as §3
# Fulvia fulva [29] = experiment: Antifungal activity against Fulvia fulva TK 5318 after 72 hrs by serial sub-cultivation method; type: functional; settings: TK 5318, 72 h; in short: as §3
# Salmonella typhimurium [30] = experiment: Antibacterial activity against Salmonella Typhimurium ATCC 13311 after 24 hrs; type: functional, Salmonella enterica subsp. enterica serovar Typhimurium; settings: Salmonella enterica, ATCC 13311, 24 h; in short: as §4
# Listeria monocytogenes [31] = experiment: Antibacterial activity against Listeria monocytogenes NCTC 7973 after 24 hrs; type: functional; settings: NCTC 7973, 24 h; in short: as §4
# Listeria monocytogenes [32] = experiment: Antibacterial activity against Listeria monocytogenes NCTC 7973 after 72 hrs by serial sub-cultivation method; type: functional; settings: NCTC 7973, 72 h; in short: as §2
SMILES,MIC (Talaromyces funiculosus [1]),MBC (Micrococcus flavus [2]),MIC (Trichoderma viride [3]),MFC (Trichoderma viride [4]),MBC (Staphylococcus aureus [5]),MIC (Penicillium ochrochloron [6]),MBC (Bacillus cereus [7]),MBC (Salmonella typhimurium [8]),MIC (Aspergillus niger [9]),MIC (Aspergillus fumigatus [10]),MIC (Fulvia fulva [11]),MFC (Aspergillus niger [12]),MBC (Escherichia coli [13]),MFC (Talaromyces funiculosus [14]),MFC (Aspergillus flavus [15]),MFC (Aspergillus fumigatus [16]),MIC (Aspergillus flavus [17]),MBC (Proteus mirabilis [18]),MIC (Bacillus cereus [19]),MBC (Pseudomonas aeruginosa [20]),also measured
O=C1N/C(=N/c2nc(C34CC5CC(CC(C5)C3)C4)cs2)S/C1=C\c1ccc([N+](=O)[O-])cc1,21.5 µM,21.5 µM,10.8 µM,21.5 µM,43 µM,16.1 µM,21.5 µM,21.5 µM,10.8 µM,16.1 µM,16.1 µM,21.5 µM,43 µM,21.5 µM,21.5 µM,21.5 µM,16.1 µM,64.5 µM,21.5 µM,43 µM,MIC (Escherichia coli [21]): 21.5 µM; MIC (Aspergillus versicolor [22]): 16.1 µM; MIC (Micrococcus flavus [23]): 21.5 µM; MFC (Penicillium ochrochloron [24]): 21.5 µM; MIC (Staphylococcus aureus [25]): 16.1 µM; MIC (Pseudomonas aeruginosa [26]): 21.5 µM; MIC (Proteus mirabilis [27]): 43 µM; MFC (Aspergillus versicolor [28]): 21.5 µM; MFC (Fulvia fulva [29]): 21.5 µM; MIC (Salmonella typhimurium [30]): 21.5 µM; MIC (Listeria monocytogenes [31]): 21.5 µM; MBC (Listeria monocytogenes [32]): 43 µM
O=C1N/C(=N/c2nc(C34CC5CC(CC(C5)C3)C4)cs2)S/C1=C\c1ccc(Cl)cc1,11 µM,21.9 µM,11 µM,16.4 µM,43.8 µM,16.4 µM,21.9 µM,43.8 µM,11 µM,11 µM,11 µM,21.9 µM,43.8 µM,21.9 µM,21.9 µM,21.9 µM,11 µM,65.7 µM,16.4 µM,43.8 µM,MIC (Escherichia coli [21]): 21.9 µM; MIC (Aspergillus versicolor [22]): 16.4 µM; MIC (Micrococcus flavus [23]): 11 µM; MFC (Penicillium ochrochloron [24]): 21.9 µM; MIC (Staphylococcus aureus [25]): 21.9 µM; MIC (Pseudomonas aeruginosa [26]): 21.9 µM; MIC (Proteus mirabilis [27]): 43.8 µM; MFC (Aspergillus versicolor [28]): 21.9 µM; MFC (Fulvia fulva [29]): 16.4 µM; MIC (Salmonella typhimurium [30]): 21.9 µM; MIC (Listeria monocytogenes [31]): 21.9 µM; MBC (Listeria monocytogenes [32]): 43.8 µM
COc1cc(/C=C2\S/C(=N\c3nc(C45CC6CC(CC(C6)C4)C5)cs3)NC2=O)ccc1O,16.4 µM,21.9 µM,11 µM,21.9 µM,43.8 µM,16.4 µM,21.9 µM,43.8 µM,16.4 µM,16.4 µM,11 µM,21.9 µM,16.4 µM,21.9 µM,21.9 µM,21.9 µM,16.4 µM,65.7 µM,11 µM,43.8 µM,MIC (Escherichia coli [21]): 11 µM; MIC (Aspergillus versicolor [22]): 16.4 µM; MIC (Micrococcus flavus [23]): 11 µM; MFC (Penicillium ochrochloron [24]): 21.9 µM; MIC (Staphylococcus aureus [25]): 21.9 µM; MIC (Pseudomonas aeruginosa [26]): 16.4 µM; MIC (Proteus mirabilis [27]): 43.8 µM; MFC (Aspergillus versicolor [28]): 21.9 µM; MFC (Fulvia fulva [29]): 21.9 µM; MIC (Salmonella typhimurium [30]): 21.9 µM; MIC (Listeria monocytogenes [31]): 11 µM; MBC (Listeria monocytogenes [32]): 21.9 µM
